Publication PMC2018624 (Nucleic Acids Research, 2007)
Square brackets hold non-standard residues; d marks the D form. Ends that are not written are not given here. Peptide text beside a SMILES is read from it. * marks the point of attachment. Biotin = O=C1N[C@H]2[C@H](CS[C@H]2CCCCC(=O)*)N1; pS = N[C@@H](COP(=O)(O)O)C(=O)O

Assays:
[1] = tested on: 53BP1 Ser25 phosphorylation in HEK293 cells; assay: IR-induced phosphorylation of 53BP1 Ser25 in HEK293 cells; assay type: cell-based; conditions: 10 μM inhibitor pre-incubated 1 h, IR 10 Gy, western blot
FLAG-hPTIP = assay: Co-immunoprecipitation of mutant HA-53BP1 with FLAG-hPTIP after IR; assay type: cell-based, human; conditions: HEK293, IR 0 or 20 Gy, anti-FLAG immunoprecipitates
In short: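 HEK293 cells in DMEM with 10% FBS and penicillin/streptomycin at 37°C, 5% CO2. Cells co-transfected by calcium phosphate with FLAG-hPTIP and full-length HA-53BP1 carrying Ser/Thr→Ala mutations at ATM S/T-Q motifs. Cells irradiated at 0 or 20 Gy and lysed. Anti-FLAG immunoprecipitates run on SDS–PAGE and western blotted to detect co-precipitated 53BP1.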

HEK293 cells = assay: 53BP1 retention at sites of DNA damage; assay type: cell-based; conditions: HEK293, 10 Gy IR, 45 min recovery
[2] = molecular target: S-Q-V-F (P) peptide, biotin-GAAYDI-pSQ-VFPFAKKK
[3] = tested on: BRCA1 Ser1524 phosphorylation in HEK293 cells; assay: IR-induced phosphorylation of BRCA1 at Ser1524; assay type: cell-based; conditions: HEK293, IR 3 Gy, siRNA depletion or rescue, western blot
full-length HA-53BP1 = assay: Co-immunoprecipitation of mutant FLAG-hPTIP with HA-53BP1 after IR; assay type: cell-based, human; conditions: HEK293, IR 0 or 20 Gy, anti-FLAG immunoprecipitates
U2OS cells = assay: hPTIP nuclear focus formation after IR in U2OS cells; assay type: cell-based; conditions: 15 Gy IR, 45 min recovery
In short: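 U2OS cells on glass coverslips transiently transfected with wild-type or point-mutant FLAG-hPTIP. Irradiated 0 or 15 Gy, recovered 45 min at 37°C, then fixed, permeabilised and blocked. Anti-FLAG or anti-53BP1 (1 µg/ml) 60 min at room temperature, then Alexa488/594 secondaries (2 µg/ml) 60 min. Fluorescence microscopy; anti-FLAG foci counted in ~200 transfected cells; mean ± SD.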

[4] = molecular target: hPTIP-BRCT pair C1 + C2 W676A (Homo sapiens, UniProt Q6ZW49, W676A); assay: BiaCore binding to hPTIP BRCT pair C1 + C2 W676A
[5] = molecular target: hPTIP-BRCT pair C1 + C2 W929A (Homo sapiens, UniProt Q6ZW49, W929A); assay: BiaCore binding to hPTIP BRCT pair C1 + C2 W929A
53BP1 [6] = assay: GST-hPTIP BRCT retrieval of 53BP1 from extracts of irradiated HEK 293 cells; assay type: binding, human; conditions: GST fusion on glutathione-sepharose, HEK 293 extract, 10 Gy IR, western blot
[7] = molecular target: hPTIP BRCT domain pair C2 (Homo sapiens, UniProt Q6ZW49); assay: BiaCore binding to hPTIP BRCT pair C2 alone
[8] = molecular target: 53BP1 peptide Non(P), biotin-… (human); assay: SPR
[9] = molecular target: 53BP1 peptide Ser25(P), biotin-…p… (human); assay: SPR
[10] = tested on: Chk2 Thr68 phosphorylation in HEK293 cells; assay: IR-induced phosphorylation of Chk2 at Thr68; assay type: cell-based; conditions: HEK293, IR 3 Gy, siRNA depletion or rescue, western blot
53BP1 [11] = conditions: previous report; ref [4]; cited from earlier work
[12] = molecular target: GST-hPTIP (590–1069) W676A (human, UniProt Q6ZW49 590-1069, W676A); assay: SPR
[13] = molecular target: GST-hPTIP (590–1069) W929A (human, UniProt Q6ZW49 590-1069, W929A); assay: SPR

GST-hPTIP (590–1069) W676A, sequence (Q6ZW49 590-1069 W676A): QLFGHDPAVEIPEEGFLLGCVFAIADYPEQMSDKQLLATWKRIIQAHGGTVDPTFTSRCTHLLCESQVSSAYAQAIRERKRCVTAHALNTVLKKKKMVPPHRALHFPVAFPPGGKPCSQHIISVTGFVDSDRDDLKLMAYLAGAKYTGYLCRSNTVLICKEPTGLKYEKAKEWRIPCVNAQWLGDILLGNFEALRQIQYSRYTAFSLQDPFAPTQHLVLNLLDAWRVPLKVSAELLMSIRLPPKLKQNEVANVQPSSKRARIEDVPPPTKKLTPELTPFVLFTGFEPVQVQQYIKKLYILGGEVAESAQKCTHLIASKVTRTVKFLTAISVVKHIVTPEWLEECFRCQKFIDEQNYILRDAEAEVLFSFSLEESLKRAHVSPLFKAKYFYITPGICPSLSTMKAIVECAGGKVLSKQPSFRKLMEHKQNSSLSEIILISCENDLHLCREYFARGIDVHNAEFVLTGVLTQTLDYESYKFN
hPTIP-BRCT pair C1 + C2 W676A, sequence (Q6ZW49 590-1069 W676A): as above
hPTIP-BRCT pair C1 + C2 W929A, sequence (Q6ZW49 590-1069 W929A): as the sequence (Q6ZW49 590-1069 W676A) above, with A87W, W340A counted along it
53BP1 peptide Ser25(P), biotin-…p… (human), sequence (Q12888 16-35): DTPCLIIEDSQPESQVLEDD

O=c1cc(-c2cccc3c2Sc2ccccc2S3)oc(N2CCOCC2)c1 [KU55933]
IR-induced phosphorylation of 53BP1 Ser25 [1]: not in cells pre-incubated with the ATM-specific inhibitor KU55933

53BP1 Ser25Ala mutant
IR-induced interaction of 53BP1 with hPTIP (FLAG-hPTIP): abolished | retention at sites of DNA damage (HEK293 cells): indistinguishable from the wild-type protein

GST-hPTIP (862–1069) (BRCT pair C2) (from UniProt Q6ZW49 862-1069) (domain or fragment)
Kd [2]: 0.273 µM

R910Q
phosphorylation of BRCA1 at Ser1524 [3]: could not | binding of hPTIP to 53BP1 in IR-treated cells (full-length HA-53BP1): abolished | nuclear focus formation after IR (U2OS cells): little effect on the ability of hPTIP to form foci after IR

CC[C@H](C)[C@H](NC(=O)[C@H](CC(C)C)NC(=O)[C@H](CS)NC(=O)[C@@H]1CCCN1C(=O)[C@@H](NC(=O)[C@H](CC(=O)O)NC(=O)CCCC[C@@H]1SC[C@@H]2NC(=O)N[C@@H]21)[C@@H](C)O)C(=O)N[C@H](C(=O)N[C@@H](CCC(=O)O)C(=O)N[C@@H](CC(=O)O)C(=O)N[C@@H](COP(=O)(O)O)C(=O)N[C@@H](CCC(N)=O)C(=O)N1CCC[C@H]1C(=O)N[C@@H](CCC(=O)O)C(=O)N[C@@H](CO)C(=O)N[C@@H](CCC(N)=O)C(=O)N[C@H](C(=O)N[C@@H](CC(C)C)C(=O)N[C@@H](CCC(=O)O)C(=O)N[C@@H](CC(=O)O)C(=O)N[C@@H](CC(=O)O)C(=O)O)C(C)C)[C@@H](C)CC [Ser25(P)] (Biotin-DTPCLIIED[pS]QPESQVLEDD-OH)
Kd [4]: > 1000 µM | Kd [5]: > 1000 µM

W676A
binding of hPTIP to 53BP1 in IR-treated cells (full-length HA-53BP1): abolished | retrieval of 53BP1 from cell extracts (53BP1 [6]): prevented | nuclear focus formation after IR (U2OS cells): prevented focus formation | number of nuclear foci per cell, after IR (U2OS cells; ∼200 transfected cells, almost all cells): < 10 foci

W929A
binding of hPTIP to 53BP1 in IR-treated cells (full-length HA-53BP1): abolished | nuclear focus formation after IR (U2OS cells): prevented focus formation

CC[C@H](C)[C@H](NC(=O)[C@H](CC(=O)O)NC(=O)[C@H](Cc1ccc(O)cc1)NC(=O)[C@H](C)NC(=O)[C@H](C)NC(=O)CNC(=O)CCCC[C@@H]1SC[C@@H]2NC(=O)N[C@@H]21)C(=O)N[C@@H](COP(=O)(O)O)C(=O)N[C@@H](CCC(N)=O)C(=O)N[C@H](C(=O)N[C@@H](Cc1ccccc1)C(=O)N1CCC[C@H]1C(=O)N[C@@H](Cc1ccccc1)C(=O)N[C@@H](C)C(=O)N[C@@H](CCCCN)C(=O)N[C@@H](CCCCN)C(=O)N[C@@H](CCCCN)C(=O)O)C(C)C [S-Q-V-F peptide] (Biotin-GAAYDI[pS]QVFPFAKKK-OH)
Kd [7]: ~0.273 µM

GST-hPTIP (590–1069) (BRCT pairs C1 + C2) (from UniProt Q6ZW49 590-1069) (domain or fragment)
Kd [8]: > 1000 µM | Kd [9]: 0.526 µM

mutation of Ser29: 53BP1 with Ser29 singly mutated
IR-induced interaction of 53BP1 with hPTIP (FLAG-hPTIP): no effect

O=c1cc(N2CCOCC2)oc2c(-c3cccc4c3sc3ccccc34)cccc12 [NU7441]
IR-induced phosphorylation of 53BP1 Ser25 [1]: did not affect IR-induced phosphorylation of 53BP1 Ser25

wild-type 53BP1: HA-53BP1 carrying a silent mutation, refractory to silencing by siRNA
phosphorylation of Chk2 at Thr68 [10]: could rescue

B1: hPTIP BRCT pair C2: bacterially expressed GST-hPTIP (862–1069) (protein, UniProt Q6ZW49 862-1069, looked up, fragment)
chain: TPELTPFVLFTGFEPVQVQQYIKKLYILGGEVAESAQKCTHLIASKVTRTVKFLTAISVVKHIVTPEWLEECFRCQKFIDEQNYILRDAEAEVLFSFSLEESLKRAHVSPLFKAKYFYITPGICPSLSTMKAIVECAGGKVLSKQPSFRKLMEHKQNSSLSEIILISCENDLHLCREYFARGIDVHNAEFVLTGVLTQTLDYESYKFN
modifications: GST tag
retrieval of phosphorylated 53BP1 from extracts of irradiated cells (53BP1 [11]): could retrieve phosphorylated 53BP1 from extracts of irradiated cells

Biotin-DTPCLIIED[pS]QPESQVLEDD [53BP1 peptide Ser25(P), biotin-DTPCLIIEDpSQPESQVLEDD]
Kd [12]: > 1000 µM | Kd [13]: > 1000 µM
